In ChEMBL document CHEMBL4261517, “A structurally guided dissection-then-evolution strategy for ligand optimization of smoothened receptor” (Medchemcomm, 2017):

Columns and labels:
[1] = biological target: Protein smoothened (Homo sapiens) (UniProt Q99835); assay: Binding affinity to recombinant human N-terminal FLAG/His10-tagged/C-terminal His10-tagged flavodoxin-fused Smo receptor expressed in HEK293F cells assessed as melting temperature at 100 uM after 40 mins by CPM dye based spectrofluorometric method; type: cell-based
Protein smoothened (Homo sapiens), sequence (Q99835 whole entry, the tested form may be a part): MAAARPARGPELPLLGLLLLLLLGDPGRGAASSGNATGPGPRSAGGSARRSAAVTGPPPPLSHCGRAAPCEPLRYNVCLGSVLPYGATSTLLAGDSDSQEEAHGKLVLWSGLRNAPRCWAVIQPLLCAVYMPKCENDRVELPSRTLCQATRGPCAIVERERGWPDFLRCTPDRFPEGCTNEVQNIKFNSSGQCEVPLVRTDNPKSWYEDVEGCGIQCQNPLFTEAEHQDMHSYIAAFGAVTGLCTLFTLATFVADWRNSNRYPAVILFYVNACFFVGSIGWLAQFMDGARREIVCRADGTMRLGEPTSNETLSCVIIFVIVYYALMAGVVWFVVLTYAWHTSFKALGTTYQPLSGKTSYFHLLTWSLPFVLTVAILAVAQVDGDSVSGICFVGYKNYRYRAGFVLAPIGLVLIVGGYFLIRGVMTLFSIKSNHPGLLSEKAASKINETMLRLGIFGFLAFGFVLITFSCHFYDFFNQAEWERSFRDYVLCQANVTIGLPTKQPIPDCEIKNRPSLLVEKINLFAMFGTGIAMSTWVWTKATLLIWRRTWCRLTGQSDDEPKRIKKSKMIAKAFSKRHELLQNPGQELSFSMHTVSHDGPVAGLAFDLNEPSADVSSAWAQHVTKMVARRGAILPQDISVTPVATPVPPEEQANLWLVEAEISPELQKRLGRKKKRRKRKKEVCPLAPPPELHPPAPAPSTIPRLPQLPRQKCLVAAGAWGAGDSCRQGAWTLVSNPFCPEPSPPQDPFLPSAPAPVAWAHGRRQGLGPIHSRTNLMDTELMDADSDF
Summary of the method: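 Purified SMO in micelles mixed with thiol-reactive CPM dye and thermally denatured. Fluorescence (365/460 nm) followed as exposed cysteines react. Tm taken as the temperature at which 50% of the fluorescence increase is reached.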

Protein smoothened = Protein smoothened (Mus musculus, UniProt P56726); assay: Antagonist activity at Smo receptor in mouse NIH/3T3 cells harboring GRE-Luc assessed as inhibition of SAG-induced Hh signaling pathway preincubated for 1 to 2 hrs followed by SAG addition and measured after 24 hrs by Bright-Glo luciferase reporter gene assay; type: functional, cell-based
Protein smoothened, sequence (P56726 whole entry): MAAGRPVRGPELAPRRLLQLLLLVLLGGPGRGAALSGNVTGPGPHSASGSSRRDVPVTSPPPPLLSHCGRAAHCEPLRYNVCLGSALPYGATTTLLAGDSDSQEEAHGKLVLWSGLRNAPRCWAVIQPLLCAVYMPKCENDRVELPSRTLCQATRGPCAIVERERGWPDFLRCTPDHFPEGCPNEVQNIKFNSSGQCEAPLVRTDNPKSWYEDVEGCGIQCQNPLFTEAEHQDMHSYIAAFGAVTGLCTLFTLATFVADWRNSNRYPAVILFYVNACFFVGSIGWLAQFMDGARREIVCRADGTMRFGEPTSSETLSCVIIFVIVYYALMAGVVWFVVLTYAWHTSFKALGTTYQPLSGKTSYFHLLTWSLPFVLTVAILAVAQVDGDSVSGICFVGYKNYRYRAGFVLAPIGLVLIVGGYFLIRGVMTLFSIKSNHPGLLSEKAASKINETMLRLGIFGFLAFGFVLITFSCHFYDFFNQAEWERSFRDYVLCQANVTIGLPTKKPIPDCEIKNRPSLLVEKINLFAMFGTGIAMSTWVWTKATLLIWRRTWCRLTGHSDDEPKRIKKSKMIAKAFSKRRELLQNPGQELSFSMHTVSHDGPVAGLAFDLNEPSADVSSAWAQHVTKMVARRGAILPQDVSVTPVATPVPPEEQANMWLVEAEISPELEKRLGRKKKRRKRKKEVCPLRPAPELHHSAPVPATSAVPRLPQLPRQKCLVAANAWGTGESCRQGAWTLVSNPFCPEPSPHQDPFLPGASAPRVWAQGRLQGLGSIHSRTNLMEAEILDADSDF
Summary of the method: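 Light II cells (NIH-3T3 stably carrying a Gli-responsive firefly luciferase reporter) treated with compound for 24 h. Luciferase read-out of Hedgehog pathway inhibition. IC50 reported as mean ± SEM from at least three independent experiments, each run in duplicate.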

[2] = Stability of the compound in DMEM at […] by RP-HPLC analysis; type: physicochemical

Tm [1] [°C] | IC50 (Protein smoothened) [nM] | Stability [2] | SMILES
59.6 | 270 |  | CN(C(=O)c1ccc(Oc2ccccc2)cc1)C1CCN(c2nnc(-c3ccnn3C)c3ccccc23)CC1
59.4 | 2680 |  | CN(C(=O)c1ccc(S(=O)(=O)O)cc1)C1CCN(c2nnc(-c3ccnn3C)c3ccccc23)CC1
56.8 | > 10000 |  | CN(C(=O)c1ccc(C(=O)O)cc1)C1CCN(c2nnc(-c3ccnn3C)c3ccccc23)CC1
59 | 2890 |  | CN(C(=O)c1ccc(C=O)cc1)C1CCN(c2nnc(-c3ccnn3C)c3ccccc23)CC1
60.3 | > 10000 |  | COC(=O)c1ccc(C(=O)N(C)C2CCN(c3nnc(-c4ccnn4C)c4ccccc34)CC2)cc1
59.4 | 870 |  | CN(C(=O)c1ccc(B(O)O)cc1)C1CCN(c2nnc(-c3ccnn3C)c3ccccc23)CC1
60.2 | > 10000 |  | CN(C(=O)c1ccc(CC=O)cc1)C1CCN(c2nnc(-c3ccnn3C)c3ccccc23)CC1
58.4 | 1800 |  | CN(C(=O)c1ccc(OCc2ccccc2)cc1)C1CCN(c2nnc(-c3ccnn3C)c3ccccc23)CC1
58.2 | 2020 |  | CN(C(=O)c1ccc(N)cc1)C1CCN(c2nnc(-c3ccnn3C)c3ccccc23)CC1
 |  | Stable | CN(C(=O)c1ccccc1)C1CCN(c2nnc(-c3ccnn3C)c3ccccc23)CC1
56.3 | > 10000 |  | CN(C(=O)c1ccc(S(C)(=O)=O)cc1)C1CCN(c2nnc(-c3ccnn3C)c3ccccc23)CC1
 |  | Stable | CN(C(=O)c1ccc(F)cc1C(F)(F)F)C1CCN(c2nnc(Cl)c3ccccc23)CC1
61 | 236 |  | CN(C(=O)c1ccc([N+](=O)[O-])cc1)C1CCN(c2nnc(-c3ccnn3C)c3ccccc23)CC1
 |  | Stable | CN(Cc1ccc(F)cc1C(F)(F)F)C1CCN(c2nnc(-c3ccnn3C)c3ccccc23)CC1
59.7 | 3020 |  | CN(C(=O)c1ccc(C(N)=O)cc1)C1CCN(c2nnc(-c3ccnn3C)c3ccccc23)CC1
58.5 | 1410 |  | CN(C)c1ccc(C(=O)N(C)C2CCN(c3nnc(-c4ccnn4C)c4ccccc34)CC2)cc1
57.1 | 3240 |  | CN(C(=O)c1ccc(S(N)(=O)=O)cc1)C1CCN(c2nnc(-c3ccnn3C)c3ccccc23)CC1
59.1 | 1570 |  | CN(C(=O)c1ccc(F)cc1)C1CCN(c2nnc(-c3ccnn3C)c3ccccc23)CC1
56.8 | > 10000 |  | CN(C(=O)c1ccc(NCC(=O)O)cc1)C1CCN(c2nnc(-c3ccnn3C)c3ccccc23)CC1
 |  | Stable | CN(C(=O)c1ccc(F)cc1C(F)(F)F)C1CCN(c2ccc(-c3ccnn3C)c3ccccc23)CC1
 |  | Stable | CN(C(=O)c1ccc(F)cc1C(F)(F)F)C1CCN(c2nnc(-c3ccnn3C)c3ccccc23)CC1 [TALADEGIB]
